Experimental data published in article PMC6872935 (Nature materials, 2019).

Columns and labels:
[1] = Ex vivo CEST MRI of organs; format: in vivo, NU/J nude mice; settings: 0.2 mmol/kg i.v.; 2 h p.i. for Olsa-RVRR, 0.5 h p.i. for olsalazine; n=4 mice
How it was run: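 Female nude mice carried s.c. HCT116 (left flank) and LoVo (right flank) xenografts of 100-200 mm³. They received 0.2 mmol/kg test compound i.v. in PBS with 1% DMSO and were killed at 2 h or 30 min. Major organs were placed in PBS in a sealed well plate for CEST imaging. Signal was computed as MTR_asym, expressed relative to muscle; mean±SD, n=4.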

[2] = Mouse body weight during treatment; format: in vivo, NU/J nude mice; settings: 0.1 mmol/kg i.v., Q3D×8, n=4 mice
How it was run: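 Female NU/J nude mice, 6-8 weeks old, carried s.c. xenografts of 1×10⁶ HCT116 (left flank) and 1×10⁶ LoVo (right flank) cells. Repeated i.v. dosing (QD3×8) began after tumor cell injection, with a PBS control group. Body weight was recorded over time and reported as mean±SD, n=4 mice.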

[3] = tested on: HCT116 tumor; assay: In vivo CEST MRI of tumor xenograft; parameters: species or system NU/J nude mice; settings: 0.2 mmol/kg i.v.; no significant difference between HCT116 and LoVo tumors
How it was run: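 Female NU/J nude mice bore s.c. HCT116 (left flank) and LoVo (right flank) xenografts, 1×10⁶ cells each. At 100–200 mm³, mice received i.v. 0.2 mmol/kg test compound or parent drug in PBS with 1% DMSO. Serial CEST MRI over 24 h at 11.7 T used RARE, TR/TE 5,000/3.7 ms, B₁ 3.6 μT, t_sat 4 s, and offsets ±7.4–12.6 ppm. The 0 h MTR_asym was subtracted; n=4 mice.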

[4] = tested on: LoVo tumor; assay: Anti-tumor treatment response; format: in vivo, NU/J nude mice; settings: 0.1 mmol/kg i.v., Q3D×8, n=4 mice
How it was run: (§1)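 At 50–100 mm³, mice were randomised into three groups (n=4). Groups received i.v. 0.1 mmol/kg test compound, parent drug or PBS, all in 1% DMSO, every 3 days (Q3D×8). Caliper volume = (smallest dimension)² × largest × 0.5. Day-33 volumes were expressed relative to PBS.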

[5] = tested on: HCT116 cells; assay: Cell viability, acridine orange/propidium iodide counting; format: cell-based, human; settings: 48 h incubation
[6] = tested on: DNA methyltransferase (DNMT); assay: DNMT activity/inhibition assay kit on nuclear extracts of treated cells; format: cell-based, human; settings: HCT116 cells, 500 μM for 3 h, measured 48 h later, n=3
How it was run: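 5×10⁶ HCT116 cells were incubated 3 h at 37 °C with or without 500 μM test compound, washed three times and cultured in fresh McCoy's 5A. After 48 h, nuclear proteins were extracted with a kit and quantified by Bradford assay. DNMT activity was measured with an activity/inhibition kit using 8 μg nuclear protein per well.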

[7] = In vitro CEST MRI of solutions; format: physicochemical; settings: 11.7 T, 37 °C
How it was run: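 Compound (0.625–10 mM) was dissolved in 10 mM PBS and titrated with 3 M HCl/NaOH to pH 5.0–8.0. Samples in 1 mm capillaries were held at 37 °C at 11.7 T. RARE CEST used TR/TE 6,000/5 ms, B₁ 3.6 μT, and offsets −12 to 12 ppm in 0.3 ppm steps. B₀ was WASSR-corrected. MTR_asym was computed from ±Δω signals over S₀; exchange rate came from QUESP across saturation powers.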

[8] = tested on: HCT116 cells; assay: CEST MRI of incubated cells; format: cell-based, human; settings: 500 μM, 3 h; for CEST signal, fold less compared to Olsa-RVRR: after subtracting values of non-treated cells; for OlsaCEST signal, fold larger compared to free olsalazine: in vitro
[9] = tested on: HCT116 tumor; assay: Anti-tumor treatment response; format: in vivo, NU/J nude mice; settings: 0.1 mmol/kg i.v., Q3D×8, n=4 mice
How it was run: as §1

[10] = tested on: HCT116 cells; assay: 3D-SIM super-resolution fluorescence imaging of cells; format: cell-based, human; settings: 8 μM, 3 h
How it was run: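 Cells were exposed for 3 h to 8 μM test compound or free Alexa 488, PBS-washed, fixed 10 min in 4% paraformaldehyde and mounted in DAPI-containing medium. Super-resolution images were acquired with simultaneous 405 nm (DAPI) and 488 nm (Alexa 488) excitation. Experiments were repeated three times.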

[11] = tested on: LoVo cells; assay: 3D-SIM super-resolution fluorescence imaging of cells; format: cell-based, human; settings: 8 μM, 3 h
How it was run: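 Cells were incubated 3 h with 8 μM Alexa-conjugated test probe or free Alexa 488 dye, then washed three times with PBS. They were fixed in 4% paraformaldehyde for 10 min, washed again and mounted with DAPI-containing medium. 3D-SIM used 405 nm (DAPI) and 488 nm (Alexa 488) excitation. Experiments were repeated three times.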

[12] = tested on: HCT116 and LoVo tumors; assay: 3D-SIM imaging of resected tumors; format: in vivo, NU/J nude mouse; settings: 50 nmol i.v., tumors resected at 2 h post-injection
How it was run: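 Female NU/J nude mice, 6-8 weeks old, carried s.c. xenografts of 1×10⁶ HCT116 and 1×10⁶ LoVo cells. Each received 50 nmol of test compound or free Alexa 488 i.v.; tumors were resected at 2 h. Tissue was formalin-fixed overnight, cryoprotected overnight in 30% w/v sucrose at 4 °C, OCT-embedded, cut at 10 μm and DAPI-mounted. Imaging used 405/488 nm excitation.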

[13] = TEM and DLS of nanoparticle formation; format: physicochemical; settings: 250 μM GSH + 0.5 nmol U-1 furin, 12 h, furin buffer
How it was run: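 25 μM test compound was incubated 12 h in furin buffer with 250 μM GSH and 0.5 nmol U⁻¹ furin. The resulting particles were examined by TEM, and their size distribution was measured by DLS.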

[14] = target: furin (Homo sapiens, UniProt P09958); assay: Furin-controlled condensation in solution followed by HPLC; format: biochemical; settings: 25 μM, 250 μM GSH + 0.5 nmol U-1 furin, 12 h, 37 °C
How it was run: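 25 μM test compound was incubated with 250 μM GSH at 37 °C, pH 7.4. Reduction alone ran 2 h; with 0.5 nmol U⁻¹ furin added, incubation ran 12 h. Reduced, cleaved and condensed products were followed by HPLC. Conversion to dimer was tracked as a function of time.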

furin, sequence (P09958 108-595 limits assumed): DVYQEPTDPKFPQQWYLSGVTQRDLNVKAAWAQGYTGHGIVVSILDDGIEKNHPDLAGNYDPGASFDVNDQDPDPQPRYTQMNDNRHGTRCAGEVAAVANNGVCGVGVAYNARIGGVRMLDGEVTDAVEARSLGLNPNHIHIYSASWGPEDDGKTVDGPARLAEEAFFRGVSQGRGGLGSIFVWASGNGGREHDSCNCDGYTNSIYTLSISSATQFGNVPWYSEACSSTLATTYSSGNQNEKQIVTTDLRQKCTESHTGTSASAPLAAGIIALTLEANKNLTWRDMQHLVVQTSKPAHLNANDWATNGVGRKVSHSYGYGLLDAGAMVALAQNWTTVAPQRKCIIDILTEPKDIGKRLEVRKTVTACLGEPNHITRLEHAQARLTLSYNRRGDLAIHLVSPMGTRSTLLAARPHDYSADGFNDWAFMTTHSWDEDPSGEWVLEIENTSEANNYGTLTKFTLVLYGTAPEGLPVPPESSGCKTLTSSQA

With `O=C(O)c1cc(/N=N/c2ccc(O)c(C(=O)O)c2)ccc1O` [olsalazine] the “organ distribution of OlsaCEST signal ex vivo” value [1] was “both tumor sites showed comparable CEST signals”, the body weight [2] was “did not show any significant differences in body weight” and the “maximum OlsaCEST intensity in tumors at 0.5 h p.i.” value [3] was ~ 1.8%. The “average tumor volume at day 33 compared to PBS control group set at 100%” value [4] was 86%, the “dose to obtain a toxic effect comparable to Olsa-RVRR at 125 μM” value [5] was 2.5 mM and the “fold dose increase needed versus Olsa-RVRR for comparable toxic effect” value [5] was 20 fold. The DNMT inhibition [6] was “no significant DNMT inhibition”, the “CEST peak offset from the water proton signal” value ([7]; 10 mM in PBS) was ~ 9.8 ppm and the “proton exchange rate (kex)” value ([7]; 10 mM, pH 7.4, QUESP method) was 697 Hz. For the same compound, the “OlsaCEST signal versus non-incubated cells” value ([8]; p>0.05) was “no significant difference between free olsalazine-incubated cells and non-incubated cells” and the “average tumor volume at day 33 compared to PBS control group set at 100%” value [9] was ~ 88%.
In the case of “Ac-Arg-Val-Arg-Arg-Cys(StBu)-Lys(Alexa 488)-2-cyanobenzothiazole [Alexa-RVRR]”, the “intracellular green fluorescence (3D-SIM)” value [10] is reported as “clustering of green fluorescent nanoparticles”, the “intracellular green fluorescence (3D-SIM)” value [11] is reported as “much less” and the “green fluorescent nanoparticles in tumors (3D-SIM)” value [12] is reported as “much higher quantity of green fluorescent nanoparticles”.
With “Ac-Arg-Val-Arg-Arg-Cys(StBu)-Lys(olsalazine) [CTR2]” the “nanoparticle formation with GSH and furin (TEM)” value [13] was “no nanoparticles were formed”, the DNMT inhibition [6] was “no significant DNMT inhibition” and the “CEST signal, fold less compared to Olsa-RVRR” value [8] was 5.2 fold. The “OlsaCEST signal, fold larger compared to free olsalazine” value [8] was 2.3 fold and the “furin cleavage of the reduced compound” value [14] was “cleaved to cleaved CTR2 without condensation”.
In the case of RKRCRV [CTR1], the “nanoparticle formation with GSH and furin (TEM)” value [13] is reported as “no nanoparticles were formed”, the DNMT inhibition [6] is reported as “no significant DNMT inhibition” and the “CEST signal, fold less compared to Olsa-RVRR” value [8] is reported as 4.4 fold. The “OlsaCEST signal, fold larger compared to free olsalazine” value [8] was 2.8 fold and the “furin cleavage of the reduced compound” value [14] was “could not be further cleaved”.
